Compound activity deposited in PubChem by several laboratories.
An excerpt weighted towards active compounds, which were near 9.2% of everything screened.
Dynein transport: blocks dynein driven cargo transport along microtubules | z-score, hits read low | actives 0.47% (n = 220,000) | 3617.4 mouse cells, GR-EGFP nuclear translocation imaging; test concentration mostly 20 µM; stimulated with dexamethasone, 1 µM; hits give low values | AID 1381;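 active = plate z-score of nuclear minus cytoplasmic receptor signal below a set negative limit, without overly bright fluorescence or cell loss, cut at about -3.5 in these data, passing the limit was not always enough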;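 also: z-score of nuclear minus cytoplasmic ring GR-EGFP intensity difference per well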
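Buffer or medium: Induction medium lacking tetracycline, stripped serum | Also added: Dexamethasone agonist, 1.0 µM final, for 30 min | Timing: 48 h induction, 1 h compound, 30 min dex at 37 °C | Detection: Formaldehyde fixation, Hoechst nuclear stain, 10x automated fluorescence imaging | Measure: Nuclear versus cytoplasmic GR-EGFP signal, averaged per well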
Lmaj promast: reduces viability of Leishmania major promastigotes. resazurin fluorescence viability. AID 1063. inhibition, % at 10 µM. actives 9% (n = 200,000); in the data active = inhibition above about 50%;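 also: promastigotes grown with compound for 44 hours at 28 °C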
PTEN del growth: PTEN-deleted cell growth suppression; HCT116 PTEN-null viability, CellTiter-Glo, 60 h; hits give low values; actives 1.2% (n = 140,000); AID 827; viability, % at 10 µM;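 active = viability at or below a set limit, 4 SD under the median of all tested compounds, cut at about 3.7% in these data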;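 also: PTEN knockout HCT116 line with beta catenin targeted HCT116 as companion control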
bCat KO growth: beta-catenin-lacking colon tumor cell growth suppression; HCT116 beta-catenin knockout viability, CellTiter-Glo, 60 h; hits give low values; viability, % at 10 µM; actives 1.5% (n = 140,000); AID 818;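 active = viability at or under a set limit, the compound median less 4 SD, cut at about 6% in these data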;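 also: 0% = Hyamine 1622 control at 20 µM and 100% = untreated cell control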
Autophagy mod: modulators of autophagy; MEF GFP-LC3 puncta imaging; test concentration mostly 10 µM; AID 463193; actives 0.98% (n = 190,000); calls only at 10 µM (by protocol);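 active = percentage of spot-positive cells more than 3 SD above its plate mean, without a fluorescence outlier flag or 80% toxicity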;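 also: spot-positive cell cutoff set from DMSO-treated cells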
Numbers without * were called inactive; i = inactive; nt = no result shown; + = active, no number.

SMILES | Dynein transport | Lmaj promast | PTEN del growth | bCat KO growth | Autophagy mod
COc1cc(CCCN2C(N)=NC[C@@H]2Cc2ccccc2)cc(OC)c1OC | -0.81 | nt | nt | nt | nt
N#CCSc1nc2sc3c(c2c(=O)n1C1CCCCC1)CCCC3 | 1.31 | 56.4* | 72.7 | 75.9 | i
O=c1c2ccccc2[nH]c(=S)n1CCCN1CCN(C2CCCCC2)CC1 | 0.367 | 97.6* | 75.8 | 72.0 | i
CCN1CCS/C1=C\C=C\C1=[N+](CC)CCS1 | 0.473 | 100.4* | nt | nt | i
COc1cccc(/C=N/NC(=S)Nc2cccc(S(=O)(=O)N(C)C)c2)c1 | -0.389 | nt | nt | nt | nt
Cn1ccnc1C1CCCCN1Cc1nc(-c2ccc(Cl)cc2)no1 (centres undefined) | 0.185 | 15.2 | nt | nt | i
O=C(NCCN1CCc2ccccc2C1)C1CCN(S(=O)(=O)N2CCCCC2)CC1 | 0.0755 | 81.4* | 93.9 | 96.5 | i
CCOc1cccc2cc(C(N)=O)c(=N)oc12 | -1.31 | nt | nt | nt | nt
CCN(CC(=O)NCc1ccc(Cl)cc1)C(=O)/C=C/c1cccs1 | -0.619 | -6.1 | nt | nt | i
Cc1cc(N2CCN(c3ccccc3)CC2)nc(-n2nc(C)cc2C)n1 | 1.81 | 72.2* | 32.5 | 50.1 | i
CN(C)c1ccc(/C=C/C(=O)c2ccccc2)cc1[N+](=O)[O-] | -1.69 | 99.8* | 1.4* | 1.8* | i
NC(=O)NCc1ccccc1 | -0.285 | -4.1 | nt | nt | i
COc1ccc(-c2c([C@H]3[C@H]4C=CC[C@@H](C)[C@@H]4C(=O)N3Cc3ccccc3)ccc3ccccc23)cc1OC | 0.273 | nt | nt | nt | nt
OC(CNCC1CCCO1)Cn1c2ccccc2c2ccccc21 (centres undefined) | 0.955 | 25.1 | 67.4 | 74.4 | i
COc1ccc(/C=N/NC(=O)c2ccc(CN3c4cccc5cccc(c45)S3(=O)=O)cc2)cc1 | 0.705 | 82.2* | 74.7 | 71.8 | i
N#C/C(=C/c1cn(-c2ccccc2)nc1-c1cccc(OCc2ccccc2)c1)C(=O)NCCCn1ccnc1 | 0.0724 | 100.4* | 11.9 | 48.8 | i
CSc1ccc(CN2CCN(C(=O)c3ccc([N+](=O)[O-])cc3)CC2)cc1 | 0.923 | 69.1* | nt | nt | i
CC1CN(CC(O)COC(c2ccccc2)c2ccccc2)CC(C)O1 (centres undefined) | 0.522 | 85.5* | 89.1 | 91.8 | i
CCCCn1c2c(c(=N)c3c1CCC3)CCC2 | 2.33 | 99.9* | 30.6 | 18.3 | i
COc1ccc(NC(=O)c2cccc([N+](=O)[O-])c2)cc1 | -0.0146 | 3.3 | nt | nt | i
COc1cc2c(cc1NC(=O)COc1ccccc1OC)oc1ccccc12 | -0.564 | -3.2 | 94.0 | 91.0 | i
NS(=O)(=O)c1ccc(N2N=C(c3ccccc3)CC2c2ccc(F)cc2)cc1 (centres undefined) | 0.0105 | 98.3* | 41.2 | 56.9 | i
COCCn1nnnc1C(c1cccs1)N1CCN(c2cc(C)ccc2C)CC1 (centres undefined) | -0.305 | -3.4 | 57.0 | 58.1 | i
Fc1ccccc1Oc1nc(-c2ccncc2)nc2ccccc12 | -0.184 | nt | nt | nt | nt
Clc1cc(Br)ccc1OCCOCCN1CCOCC1 | -0.26 | 96.0* | 93.0 | 99.3 | i
SMILES | Dynein transport | Lmaj promast | PTEN del growth | bCat KO growth | Autophagy mod
CC1(C)Cc2c(c(N3CCOCC3)nc3sc4c(NCCN5CCOCC5)nnnc4c23)CS1 | 1.49 | nt | nt | nt | nt
COC(=O)c1ccccc1NC(=S)N(Cc1ccc2c(c1)OCO2)Cc1cc2cccc(C)c2[nH]c1=O | 1.03 | 66.9* | 78.8 | 79.6 | i
Oc1ccccc1N=Nc1ccccc1O | 1.89 | 99.6* | nt | nt | i
O=C(CN1C(=O)c2cccc3cccc(c23)C1=O)NCCN1CCOCC1 | 0.266 | 3.2 | nt | nt | i
CCn1c(CC(=O)Nc2ccc(C)cc2)n[nH]c1=S | -0.386 | -6.0 | nt | nt | i
COc1cccc(C2c3c(oc4ccc(Cl)cc4c3=O)C(=O)N2c2cc(C)on2)c1OC (centres undefined) | 0.016 | -6.8 | 19.6 | 2.8* | i
O=C(NCc1ccco1)c1ccc(Cl)c(S(=O)(=O)Nc2ccccc2)c1 | 2.17 | 9.0 | nt | nt | i
CCOC(=O)c1ccc(N2C(=O)c3n[nH]c(-c4ccco4)c3C2c2ccc([N+](=O)[O-])cc2)cc1 (centres undefined) | 2.06 | 97.6* | 9.9 | 12.1 | i
CSC(=NCc1ccco1)NC#N | -0.632 | nt | nt | nt | nt
CCCCOc1ccc(C(=O)Nc2ccc(N3CCN(C)CC3)cc2)cc1 | -0.295 | 62.5* | 1.8* | 1.5* | i
CCCCC(=Nc1ccccc1OC)C1=C(O)CC(c2ccccc2)CC1=O (centres undefined) | 0.213 | 6.3 | 96.6 | 97.5 | i
Cc1cc(OCCCn2ccnc2)cc(C(C)C)c1 | 0.551 | 78.3* | nt | nt | i
Cc1nc2ccccc2nc1OCc1ccc([N+](=O)[O-])cc1 | -0.0953 | -0.6 | nt | nt | i
CCOC(=O)C1CCCN(CC(O)COCc2ccc3c(c2)OCO3)C1 (centres undefined) | -0.0721 | 19.0 | nt | nt | i
COC(=O)C1(Cc2ccc(O)cc2)OC(=O)C(O)=C1c1ccc(O)cc1 (centres undefined) | -0.377 | nt | nt | nt | nt
O=C(CC1NC(=S)NC1=O)c1ccc(Cl)cc1 (centres undefined) | 0.981 | nt | nt | nt | nt
COc1ccc(Cn2nnnc2CN(Cc2cc3ccc(C)cc3[nH]c2=O)C2CCCC2)cc1 | -1.02 | 82.4* | 81.6 | 84.2 | i
Oc1ccccc1C1=Nc2nc3ccccc3n2C(c2ccccc2)C1 (centres undefined) | 0.636 | 90.5* | 62.5 | 81.8 | i
Cc1cccc(-n2c(=O)[nH]c3c(C(N)=O)nc(CC(C)C)nc32)c1 | -0.0391 | 50.5* | 99.6 | 108.8 | i
CCOC(=O)C1(CC2CC2)CCN(Cc2ccc(C(=O)OC)cc2)CC1 | 1.53 | 92.2* | nt | nt | i
CCN(CC)c1nc(C)nc2c1cnn2CCc1ccccc1 | 0.575 | 4.7 | 83.5 | 78.4 | i
Cc1cc(C)nc(-n2nc(C)cc2Nc2ccccc2)n1 | 0.215 | 51.8* | 45.1 | 39.6 | i
O=C(COC(=O)c1cccnc1Cl)c1ccc(OC(F)F)cc1 | -0.501 | -8.0 | nt | nt | i
CN(Cc1ccccc1)C(=O)COC(=O)C1=NNC(=O)CC1 | 0.0258 | 51.9* | 101.7 | 105.2 | i
Cc1cc(C)cc(NC(=O)CSc2nnc(-c3ccccc3Br)o2)c1 | -0.542 | 18.4 | 68.0 | 67.0 | i
Cc1nn(-c2ccccc2)c(Cl)c1/C=C/C(=O)c1ccccc1 | -3.19 | 69.2* | 4.4 | 7.8 | i
